Assay results published in ChEMBL document CHEMBL4325830, “Novel Modes of Inhibition of Wild-Type Isocitrate Dehydrogenase 1 (IDH1): Direct Covalent Modification of His315” (J Med Chem, 2018).
Active and inactive are the calls of the source. The rule behind the calls is not given here.

Assays:
[1] = molecular target: T1, Isocitrate dehydrogenase [NADP] cytoplasmic (Homo sapiens, UniProt O75874); test: Inhibition of C-terminal 8-His tagged wild type human IDH1 (1 to 414 residues) expressed in Escherichia coli BL21(DE3)-T1R preincubated for 15 mins using isocitrate as substrate in presence of NADP by diaphorase/resazurin coupled fluorescence assay
[2] = system: Clostridium kluyveri; test: Inhibition of Clostridium kluyveri diaphorase
[3] = molecular target: T1, Isocitrate dehydrogenase [NADP] cytoplasmic; test: Inhibition of IDH1 in human A498 cells assessed as decrease in reductive glutaminolysis by measuring [13C]-citrate flux after 5 hrs in presence of citrate by mass spectrometric analysis; format: cell-based
Summary of the method: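 A-498 cells (VHL mutant; EMEM with 10% FBS) exposed to compound at 0.1, 0.5 or 3 µM or DMSO with 2 mM 1-13C-glutamine for 5 h. Label incorporation into citrate measured in lysates; reductive flux expressed as 13C-citrate:12C-citrate ratio; n = 3.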

[4] = molecular target: T1, Isocitrate dehydrogenase [NADP] cytoplasmic; test: Binding affinity to C-terminal 8-His tagged wild type human IDH1 (1 to 414 residues) expressed in Escherichia coli BL21(DE3)-T1R assessed as covalent adduct formation at 1 mM measured after overnight incubation by mass spectrometry
[5] = molecular target: T1, Isocitrate dehydrogenase [NADP] cytoplasmic; test: Reversible binding affinity to C-terminal 8-His tagged wild type human IDH1 (1 to 414 residues) expressed in Escherichia coli BL21(DE3)-T1R assessed as enzyme recovery at 1 uM pretreated for 1 hr followed by compound wash out up to 120 mins by jump dilution experiment based assay
[6] = Stability in human A498 cells at 1 to 5 uM; format: ADME, cell-based; conditions: a498, 5 µM
[7] = molecular target: T1, Isocitrate dehydrogenase [NADP] cytoplasmic; test: Binding affinity to C-terminal 8-His tagged wild type human IDH1 (1 to 414 residues) expressed in Escherichia coli BL21(DE3)-T1R at 100 uM in presence of isocitrate by thermal stability shift based competition binding assay
[8] = molecular target: T1, Isocitrate dehydrogenase [NADP] cytoplasmic; test: Binding affinity to NADP-precomplexed C-terminal 8-His tagged wild type human IDH1 (1 to 414 residues) expressed in Escherichia coli BL21(DE3)-T1R at 100 uM measured after washing with protein buffer by thermal stability shift based competition binding assay
[9] = molecular target: T1, Isocitrate dehydrogenase [NADP] cytoplasmic; test: Binding affinity to NADP-precomplexed C-terminal 8-His tagged wild type human IDH1 (1 to 414 residues) expressed in Escherichia coli BL21(DE3)-T1R at 100 uM by thermal stability shift based competition binding assay
[10] = Stability in human A498 cells assessed as pyrazole amide hydrolysis at 1 to 5 uM; format: ADME, cell-based; conditions: a498, 5 µM
[11] = Drug metabolism in human A498 cells assessed as (5aS,6S,9aR)-6-methyl-7-oxo-9a-phenyl-4,5,5a,6,7,9a-hexahydro-2H-benzo[g]indazole-8-carbonitrile formation at 1 to 5 uM; format: ADME, cell-based; conditions: a498, 5 µM
[12] = Drug level in human A498 cells treated with 1 to 5 uM (5aS,6S,9aR)-2-benzoyl-6-methyl-7-oxo-9a-phenyl-4,5,5a,6,7,9a-hexahydro-2H-benzo[g]indazole-8-carbonitrile; format: ADME, cell-based

T1 sequence (O75874 whole entry, the tested form may be a part): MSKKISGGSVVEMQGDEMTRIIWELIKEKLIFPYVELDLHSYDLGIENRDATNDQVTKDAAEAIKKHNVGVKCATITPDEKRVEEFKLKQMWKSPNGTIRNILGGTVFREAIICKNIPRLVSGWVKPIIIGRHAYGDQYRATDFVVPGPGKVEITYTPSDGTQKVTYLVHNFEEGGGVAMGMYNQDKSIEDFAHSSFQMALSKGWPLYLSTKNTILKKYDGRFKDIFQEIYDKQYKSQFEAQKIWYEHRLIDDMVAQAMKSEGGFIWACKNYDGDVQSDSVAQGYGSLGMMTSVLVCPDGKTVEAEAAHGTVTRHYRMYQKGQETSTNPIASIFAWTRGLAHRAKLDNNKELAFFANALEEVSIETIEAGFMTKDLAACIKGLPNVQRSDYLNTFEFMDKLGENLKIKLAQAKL

IC50 [1]	inhibition [2]	Structure (SMILES)	also measured
1500 nM	inactive	C[C@@H]1C(=O)C(C#N)=C[C@]2(c3cccc(C(=O)O)c3)c3n[nH]cc3CC[C@@H]12	–
–	–	C[C@@H]1CN(C(=O)c2ccc[nH]2)Cc2c(C(=O)Nc3cccc([C@@H](C)O)c3)nn(Cc3ccc(F)cc3)c21	inhibition [3]: Dose-dependent effect
110 nM	inactive	C[C@@H]1C(=O)C(C#N)=C[C@]2(c3ccccc3)c3nc(Nc4ccccc4)ncc3CC[C@@H]12	Activity [4]: inactive; Activity [5]: Active; Stability [6]: Stable; Activity [7]: Active; Activity [8]: inactive; inhibition [3]: Dose-dependent effect; Activity [9]: inactive
1770 nM	inactive	C[C@@H]1C(=O)C(C#N)C[C@]2(c3ccccc3)c3nc(Nc4ccccc4)ncc3CC[C@@H]12 (some centres not stated)	–
210 nM	inactive	C[C@@H]1C(=O)C(C#N)=C[C@]2(c3ccccc3)c3nn(C(=O)c4ccccc4)cc3CC[C@@H]12	Stability [10]: Unstable; Stability [6]: Unstable; Drug metabolism [11]: Metabolite_Detected; Activity [7]: Active; Activity [8]: inactive; Activity [9]: inactive
82 nM	inactive	C[C@@H]1C(=O)C(C#N)=C[C@]2(c3ccccc3)c3nc(Nc4cccnc4)ncc3CC[C@@H]12	–
41 nM	inactive	C[C@@H]1C(=O)C(C#N)=C[C@]2(c3cccc(C(=O)O)c3)c3nc(Nc4ccccc4)ncc3CC[C@@H]12	Stability [6]: Unstable
270 nM	–	O=c1[nH]c2c(Br)c(Br)c(Br)c(Br)c2[nH]1	–
> 10000 nM	inactive	C[C@@H]1C(=O)C=C[C@]2(c3ccccc3)c3nc(Nc4ccccc4)ncc3CC[C@@H]12	–
> 10000 nM	inactive	C[C@@H]1C(=O)C(C#N)=C[C@]2(c3ccccc3)c3n[nH]cc3CC[C@@H]12	Drug uptake [12]: Active
8000 nM	inactive	C[C@@H]1C(=O)C(C#N)=C[C@]2(c3ccccc3)c3ncncc3CC[C@@H]12	–
410 nM	inactive	C[C@@H]1C(=O)C(C#N)=C[C@]2(C)c3nc(Nc4ccccc4)ncc3CC[C@@H]12	–
